Data on one compound can be found in ChEMBL document CHEMBL4376814, “Novel cyclin-dependent kinase 9 (CDK9) inhibitor with suppression of cancer stemness activity against non-small-cell lung cancer” (Eur J Med Chem, 2019).

The source made the active and inactive calls. No cut-off for these calls is given here.

Data set [1] is filed under the species Homo sapiens. The data set can be described thus: Inhibition of recombinant full-length human ATRIP/ATR M211T mutant at 1 uM using GST-cMyc-p53 as substrate measured after 40 mins by fluorescence assay relative to control.
Data set [2] addresses Dual specificity protein kinase CLK4 (Homo sapiens) (UniProt Q9HAZ1). As to the kind of experiment: Inhibition of recombinant human CLK4 (128 to end residues) at 1 uM using YRRAAVPPSPSLSRHSSPHQS(p) EDEEE as substrate measured after 40 mins in presence of [gamma33P]ATP by scintillation counting method relative to control. In a few lines: (§1)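 Single-point inhibition at 1 µM was measured in the Eurofins KinaseProfiler panel. Values are the mean of two independent experiments.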

The next data set relates to NCI-H1299. The data set can be described thus: Downregulation of NANOG in human H1299 cells at 0.25 to 1 uM by Western blot analysis. Type of data set: functional, cell-based.
The species named for data set [3] is Homo sapiens. As to the kind of experiment: Inhibition of recombinant human MARK1 V16E/T20S double mutant (2 to end residues) at 1 uM using KKKVSRSGLYRSPSMPENLNRPR as substrate measured after 40 mins in presence of [gamma33P]ATP by scintillation counting method relative to control.
In data set [4] the target is Testis-specific serine/threonine-protein kinase 2 (Homo sapiens) (UniProt Q96PF2). The data set can be described thus: Inhibition of recombinant full-length human TSSK2 at 1 uM using KKKVSRSGLYRSPSMPENLNRPR as substrate measured after 40 mins in presence of [gamma33P]ATP by scintillation counting method relative to control.
Testis-specific serine/threonine-protein kinase 2 (Homo sapiens), sequence (Q96PF2 whole entry): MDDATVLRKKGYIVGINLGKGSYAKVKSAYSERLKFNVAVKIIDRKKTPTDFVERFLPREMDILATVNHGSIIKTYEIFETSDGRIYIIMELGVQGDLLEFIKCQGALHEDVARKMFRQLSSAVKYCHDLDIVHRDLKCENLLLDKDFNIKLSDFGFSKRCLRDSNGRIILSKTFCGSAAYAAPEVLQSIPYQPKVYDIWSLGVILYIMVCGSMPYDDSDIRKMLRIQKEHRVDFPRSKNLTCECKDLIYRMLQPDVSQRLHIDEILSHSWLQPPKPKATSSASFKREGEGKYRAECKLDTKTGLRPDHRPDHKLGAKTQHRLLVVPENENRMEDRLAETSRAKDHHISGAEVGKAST
The test system of data set [5] is CDK18/Cyclin Y (Homo sapiens), Q07002+Q8ND76 [T166M]. The data set can be described thus: Inhibition of recombinant full length human cyclinY/CDK18 T166M mutant at 1 uM using YRRAAVPPSPSLS as substrate measured after 40 mins in presence of [gamma33P]ATP by scintillation counting method relative to control. Type of data set: protein-complex assay. A digest of the protocol: as §1

Data set [6] addresses Tau-tubulin kinase 2 (Homo sapiens) (UniProt Q6IQ55). The data set can be described thus: Inhibition of recombinant human TTBK2 (1 to 331 residues) at 1 uM using casein as substrate measured after 40 mins in presence of [gamma33P]ATP by scintillation counting method relative to control.
For data set [7], the species on record is Homo sapiens. The data set can be described thus: Inhibition of recombinant full-length human pkb-alpha S478G mutant at 1 uM using GRPRTSSFAEGKK as substrate measured after 40 mins in presence of [gamma33P]ATP by scintillation counting method relative to control.
Data set [8] has as its target Cyclin-dependent kinase 13/Cyclin-K (Homo sapiens) (UniProt Q14004+O75909). As to the kind of experiment: Inhibition of human full length recombinant CDK13/cyclinK at 1 uM using RSRSRSRSRSRSRSR as substrate incubated for 120 mins in presence of [gamma-33P]ATP at by radiometric assay relative to control. Type of data set: protein-complex assay.
The species named for data set [9] is Homo sapiens. The data set can be described thus: Inhibition of recombinant human MAPKAPK2 A399G mutant (46 to end residues) at 1 uM using KKLNRTLSVA as substrate measured after 40 mins in presence of [gamma33P]ATP by scintillation counting method relative to control. A digest of the protocol:
as §1

Data set [10] has as its system A549. The data set can be described thus: Induction of apoptosis in human A549 cells assessed as late apoptotic cells at 1 uM after 48 hrs by AnnexinV-FITC/PI staining-based flow cytometric analysis (reference value: 7.66%). The data set is classed as functional. (A flow cytometer gives signals particle by particle.)
Data set [11] relates to A549. The data set can be described thus: Downregulation of cyclin T1 expression in human A549 cells at 0.25 to 1 uM after 24 hrs by Western blot analysis. Type of data set: functional, cell-based. A digest of the protocol: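 A549 and H1299 cells treated for 24 h with serial dilutions alongside a DMSO control. Protein extracts resolved and immunoblotted.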
A general note: Immunoblotting shows a protein as a band on a membrane.

Data set [12] is described as follows: Intrinsic clearance in CD-1 mouse liver microsomes at 2 uM in presence of NADPH measured up to 1 hr by HPLC analysis. Type of data set: ADME, Microsome.
Data set [13] concerns the target Serine/threonine-protein kinase Nek9 (Homo sapiens) (UniProt Q8TD19). The data set can be described thus: Inhibition of recombinant human NEK9 (1 to 324 residues) at 1 uM using myelin basic protein as substrate measured after 40 mins in presence of [gamma33P]ATP by scintillation counting method relative to control.
The species named for a further data set is Mus musculus. The data set can be described thus: Inhibition of recombinant full-length mouse LYN N425D mutant at 1 uM using poly(Glu, Tyr) 4:1 as substrate measured after 40 mins in presence of [gamma33P]ATP by scintillation counting method relative to control.
In data set [14] the target is 5'-AMP-activated protein kinase catalytic subunit alpha-2 (Homo sapiens) (UniProt P54646). The data set can be described thus: Inhibition of full length recombinant human AMPK alpha2 at 1 uM using AMARAASAAALARRR as substrate measured after 40 mins in presence of [gamma33P]ATP by scintillation counting method relative to control.
5'-AMP-activated protein kinase catalytic subunit alpha-2 (Homo sapiens), sequence (P54646 whole entry, looked up, the tested form may be a part): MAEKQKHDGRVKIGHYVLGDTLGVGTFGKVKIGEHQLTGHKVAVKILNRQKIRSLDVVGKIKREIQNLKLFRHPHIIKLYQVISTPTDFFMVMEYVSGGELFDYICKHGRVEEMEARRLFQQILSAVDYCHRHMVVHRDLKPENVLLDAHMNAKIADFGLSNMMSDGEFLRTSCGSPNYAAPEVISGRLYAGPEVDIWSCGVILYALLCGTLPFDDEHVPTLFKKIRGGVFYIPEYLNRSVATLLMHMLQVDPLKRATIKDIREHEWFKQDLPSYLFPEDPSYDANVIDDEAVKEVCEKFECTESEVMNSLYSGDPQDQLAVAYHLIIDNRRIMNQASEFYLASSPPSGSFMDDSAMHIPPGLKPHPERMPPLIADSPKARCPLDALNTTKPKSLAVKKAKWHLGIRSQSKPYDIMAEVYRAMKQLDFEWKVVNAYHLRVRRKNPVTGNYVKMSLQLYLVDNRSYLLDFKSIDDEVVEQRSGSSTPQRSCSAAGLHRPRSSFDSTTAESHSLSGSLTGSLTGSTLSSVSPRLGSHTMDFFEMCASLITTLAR
The target of data set [15] is Death-associated protein kinase 1 (Homo sapiens) (UniProt P53355). The data set can be described thus: Inhibition of recombinant human DAPK1 (1 to 296 residues) at 1 uM using KKLNRTLSFAEPG as substrate measured after 40 mins in presence of [gamma33P]ATP by scintillation counting method relative to control.
Data set [16] has as its target Dual specificity tyrosine-phosphorylation-regulated kinase 2 (Homo sapiens) (UniProt Q92630). The data set can be described thus: Inhibition of recombinant full-length human DYRK2 at 1 uM using casein as substrate measured after 40 mins in presence of [gamma33P]ATP by scintillation counting method relative to control.
The target of data set [17] is Ephrin type-A receptor 1 (Homo sapiens) (UniProt P21709). The data set can be described thus: Inhibition of recombinant human EphA1 (568 to end residues) at 1 uM using KKKSPGEYVNIEF as substrate measured after 40 mins in presence of [gamma33P]ATP by scintillation counting method relative to control.
Ephrin type-A receptor 1 (Homo sapiens), sequence (P21709 whole entry): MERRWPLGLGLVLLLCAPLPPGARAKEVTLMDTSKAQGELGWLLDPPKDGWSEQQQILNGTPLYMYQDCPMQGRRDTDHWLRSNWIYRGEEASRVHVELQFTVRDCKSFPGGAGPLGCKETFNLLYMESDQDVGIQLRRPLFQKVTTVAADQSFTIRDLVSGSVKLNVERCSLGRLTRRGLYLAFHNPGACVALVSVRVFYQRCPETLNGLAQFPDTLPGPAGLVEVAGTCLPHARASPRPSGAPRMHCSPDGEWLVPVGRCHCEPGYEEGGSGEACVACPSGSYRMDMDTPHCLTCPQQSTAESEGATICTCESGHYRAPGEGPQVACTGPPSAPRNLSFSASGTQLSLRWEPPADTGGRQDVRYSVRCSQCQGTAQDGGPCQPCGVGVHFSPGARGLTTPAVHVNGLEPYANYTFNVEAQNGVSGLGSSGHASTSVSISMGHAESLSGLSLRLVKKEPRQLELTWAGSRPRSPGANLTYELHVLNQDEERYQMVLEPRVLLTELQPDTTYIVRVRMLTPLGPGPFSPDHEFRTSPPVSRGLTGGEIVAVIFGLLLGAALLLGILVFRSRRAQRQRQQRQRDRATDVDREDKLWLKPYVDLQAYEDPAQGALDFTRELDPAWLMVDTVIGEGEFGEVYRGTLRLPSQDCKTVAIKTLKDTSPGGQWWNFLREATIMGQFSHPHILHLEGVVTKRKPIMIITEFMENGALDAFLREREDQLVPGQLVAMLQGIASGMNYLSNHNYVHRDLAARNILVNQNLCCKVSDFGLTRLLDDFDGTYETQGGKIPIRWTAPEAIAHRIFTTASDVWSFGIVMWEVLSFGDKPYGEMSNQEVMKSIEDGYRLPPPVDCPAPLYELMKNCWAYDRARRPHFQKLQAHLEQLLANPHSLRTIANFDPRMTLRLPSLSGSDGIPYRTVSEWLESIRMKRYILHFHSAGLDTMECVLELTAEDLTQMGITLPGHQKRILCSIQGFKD
Data set [18] has as its system Proto-oncogene tyrosine-protein kinase Src (Homo sapiens), P12931 [T341M]. As to the kind of experiment: Inhibition of recombinant full-length human Src T341M mutant at 1 uM using GGEEEEYFELVKKKK as substrate measured after 40 mins in presence of [gamma33P]ATP by scintillation counting method relative to control.
Data set [19] deals with Mitogen-activated protein kinase kinase kinase kinase 5 (Homo sapiens) (UniProt Q9Y4K4). The data set can be described thus: Inhibition of recombinant full-length human MAP4K5 at 1 uM using MBP as substrate measured after 40 mins in presence of [gamma33P]ATP by scintillation counting method relative to control.
Data set [20] has as its target Tyrosine-protein kinase Fgr (Homo sapiens) (UniProt P09769). The data set can be described thus: Inhibition of recombinant human FGR (2 to end residues) at 1 uM using poly(Glu, Tyr) 4:1 as substrate measured after 40 mins in presence of [gamma33P]ATP by scintillation counting method relative to control.
Data set [21] addresses Tyrosine-protein kinase ZAP-70 (Homo sapiens) (UniProt P43403). As to the kind of experiment: Inhibition of recombinant full-length human ZAP-70 at 1 uM using poly(Glu, Tyr) 4:1 as substrate measured after 40 mins in presence of [gamma33P]ATP by scintillation counting method relative to control.

Dual specificity tyrosine-phosphorylation-regulated kinase 2 (Homo sapiens), sequence (Q92630 whole entry): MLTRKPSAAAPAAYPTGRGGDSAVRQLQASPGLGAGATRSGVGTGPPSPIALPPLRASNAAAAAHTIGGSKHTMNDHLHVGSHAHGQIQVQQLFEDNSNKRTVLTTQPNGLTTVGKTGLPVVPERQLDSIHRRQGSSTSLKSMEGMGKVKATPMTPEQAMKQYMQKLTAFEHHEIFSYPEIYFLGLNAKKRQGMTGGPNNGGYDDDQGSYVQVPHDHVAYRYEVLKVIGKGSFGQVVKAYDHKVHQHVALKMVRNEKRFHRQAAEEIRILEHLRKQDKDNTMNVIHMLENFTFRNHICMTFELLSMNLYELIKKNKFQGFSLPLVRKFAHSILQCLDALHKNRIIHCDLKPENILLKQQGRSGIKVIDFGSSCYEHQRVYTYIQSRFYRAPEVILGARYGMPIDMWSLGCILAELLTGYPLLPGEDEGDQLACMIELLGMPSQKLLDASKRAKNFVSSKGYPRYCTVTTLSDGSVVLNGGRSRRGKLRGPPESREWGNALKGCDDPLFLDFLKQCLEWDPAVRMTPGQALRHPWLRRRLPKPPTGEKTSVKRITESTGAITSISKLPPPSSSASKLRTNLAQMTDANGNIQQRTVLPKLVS
Serine/threonine-protein kinase Nek9 (Homo sapiens), sequence (Q8TD19 whole entry, the tested form may be a part): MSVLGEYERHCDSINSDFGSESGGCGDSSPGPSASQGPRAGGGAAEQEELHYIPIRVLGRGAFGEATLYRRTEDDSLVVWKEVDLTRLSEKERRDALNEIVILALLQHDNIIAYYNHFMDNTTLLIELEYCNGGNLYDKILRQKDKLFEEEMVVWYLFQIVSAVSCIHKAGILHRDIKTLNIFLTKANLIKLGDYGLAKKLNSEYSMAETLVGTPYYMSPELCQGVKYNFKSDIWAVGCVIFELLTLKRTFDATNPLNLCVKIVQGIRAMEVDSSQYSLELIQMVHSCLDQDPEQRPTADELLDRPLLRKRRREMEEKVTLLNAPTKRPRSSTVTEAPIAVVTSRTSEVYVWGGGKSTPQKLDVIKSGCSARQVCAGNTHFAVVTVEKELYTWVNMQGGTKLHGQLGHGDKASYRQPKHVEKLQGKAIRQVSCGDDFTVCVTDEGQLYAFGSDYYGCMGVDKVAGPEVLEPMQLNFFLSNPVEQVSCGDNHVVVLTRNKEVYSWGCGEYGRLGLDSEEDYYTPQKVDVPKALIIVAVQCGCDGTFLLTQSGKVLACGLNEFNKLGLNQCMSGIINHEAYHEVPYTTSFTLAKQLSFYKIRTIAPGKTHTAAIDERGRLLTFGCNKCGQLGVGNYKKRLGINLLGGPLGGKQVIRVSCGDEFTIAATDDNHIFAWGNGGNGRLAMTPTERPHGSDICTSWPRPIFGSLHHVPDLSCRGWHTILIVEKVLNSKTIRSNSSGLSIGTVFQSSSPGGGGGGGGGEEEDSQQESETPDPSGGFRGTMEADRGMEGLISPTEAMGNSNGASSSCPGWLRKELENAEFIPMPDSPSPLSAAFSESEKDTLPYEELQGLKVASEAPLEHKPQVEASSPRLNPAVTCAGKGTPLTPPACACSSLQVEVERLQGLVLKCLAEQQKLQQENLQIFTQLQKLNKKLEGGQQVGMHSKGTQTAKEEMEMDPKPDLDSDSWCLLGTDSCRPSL
Proto-oncogene tyrosine-protein kinase Src (Homo sapiens), P12931 [T341M], sequence (P12931 whole entry T341M, looked up): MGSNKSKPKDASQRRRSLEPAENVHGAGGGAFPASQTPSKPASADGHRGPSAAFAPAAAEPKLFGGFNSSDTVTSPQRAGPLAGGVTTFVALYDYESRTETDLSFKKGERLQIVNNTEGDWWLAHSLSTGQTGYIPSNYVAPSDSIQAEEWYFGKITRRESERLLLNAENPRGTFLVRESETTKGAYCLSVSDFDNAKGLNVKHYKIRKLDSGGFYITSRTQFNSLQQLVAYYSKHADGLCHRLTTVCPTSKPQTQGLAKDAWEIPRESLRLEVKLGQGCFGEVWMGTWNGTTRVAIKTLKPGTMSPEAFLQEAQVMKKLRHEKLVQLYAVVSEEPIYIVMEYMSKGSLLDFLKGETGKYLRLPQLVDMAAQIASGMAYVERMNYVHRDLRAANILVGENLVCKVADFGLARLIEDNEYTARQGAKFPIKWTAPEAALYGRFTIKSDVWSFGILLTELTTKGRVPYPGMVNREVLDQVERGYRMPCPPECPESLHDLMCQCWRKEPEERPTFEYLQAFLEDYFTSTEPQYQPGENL
Tyrosine-protein kinase ZAP-70 (Homo sapiens), sequence (P43403 whole entry): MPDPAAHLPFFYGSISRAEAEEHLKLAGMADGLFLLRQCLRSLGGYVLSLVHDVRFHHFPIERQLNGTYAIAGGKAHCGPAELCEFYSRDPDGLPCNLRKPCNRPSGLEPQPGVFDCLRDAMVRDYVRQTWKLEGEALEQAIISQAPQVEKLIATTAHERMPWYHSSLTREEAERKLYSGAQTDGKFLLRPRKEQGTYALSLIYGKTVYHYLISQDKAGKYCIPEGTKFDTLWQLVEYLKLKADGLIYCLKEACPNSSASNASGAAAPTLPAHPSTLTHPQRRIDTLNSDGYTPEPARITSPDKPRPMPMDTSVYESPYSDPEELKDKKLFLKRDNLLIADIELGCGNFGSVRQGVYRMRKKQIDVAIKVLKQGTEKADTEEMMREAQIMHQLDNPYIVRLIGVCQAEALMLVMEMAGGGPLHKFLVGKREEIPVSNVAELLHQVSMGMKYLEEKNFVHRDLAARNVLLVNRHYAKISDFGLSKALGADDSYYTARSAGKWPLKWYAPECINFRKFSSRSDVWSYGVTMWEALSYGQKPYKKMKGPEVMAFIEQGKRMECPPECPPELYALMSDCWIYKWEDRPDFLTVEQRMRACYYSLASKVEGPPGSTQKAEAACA

What is called inhibition is the drop in the measured response relative to a control, in per cent. As for `CN(C)C(=O)c1cc2cnc(Nc3ccc(NC(=O)CCCCCCCN=C=S)cc3)nc2n1C1CCCC1`, the inhibition was -4% in the data set listed under Homo sapiens [1]; 1% in data set [2]; 59% in the data set listed under Homo sapiens [3]; -3% in data set [4]; 11% in data set [5]; -5% in [6]. For the same compound, the inhibition in the data set filed under Homo sapiens [7] was 5%; in data set [8], 26%; in the data set filed under Homo sapiens [9] it was 1%; in [13], 41%; in the data set listed under Mus musculus, 36%; in [14] it was 20%. Also, the inhibition in data set [15] was -5%; in [16], -1%; in data set [17], 44%; in [18], 20%; in data set [19], 75%; in data set [20], 66%. Further, in data set [21], the inhibition is 13%. The outcome in the data set with NCI-H1299 and in the data set with A549 [11] was Active. Also, the Activity in the data set with A549 [10] is 16.4%. Moreover, the CLH in data set [12] was found to be 100 µL/min/mg.
